Measured values of several laboratories.
Protocols differ between the studies behind these lines.
Cell line: HeLa
Observed: cell growth or viability
Technique: MTT

For `O=C(Nc1cccc([N+](=O)[O-])c1)c1cccs1`, the IC50 was 282 µM.
`C=C(COCc1ccc(OC)cc1)[C@@H]1CC[C@@H](C)C[C@H]1OCc1ccc(OC)cc1` has an inhibition of 60.6% (30 µM, 72 h).
`O=c1c(C=NNC(=S)Nc2ccccc2)coc2ccccc12` gave an IC50 of 91.9 µM (48 h).
With `Cc1cc(NC(=O)C=Cc2ccccc2)cc(-c2ccnc(N3CCOCC3)c2)c1` the inhibition was 16.2% (5 µM).
`COc1ccc(COC[C@@](O)(CNCc2ccccc2)[C@@H]2CC[C@@H](C)C[C@H]2OCc2ccc(OC)cc2)cc1` gave an inhibition of 97.4% (30 µM, 72 h).
The inhibition of `O=C(CCc1ccccc1)Nc1cc(-c2ccnc(N3CCC(O)CC3)c2)ccn1` is reported as 82.9% (5 µM).
For `COc1ccc(COC[C@@](O)(CNCc2ccc(F)cc2)[C@@H]2CC[C@@H](C)C[C@H]2OCc2ccc(OC)cc2)cc1`, the inhibition was 99.1% (30 µM, 72 h).
`O=C(C=Cc1ccc(F)cc1)Nc1cc(-c2ccnc(N3CCC(O)CC3)c2)ccn1` has an inhibition of 67.2% (5 µM).
`COc1cccc2c1C(=O)c1c(O)c3c(c(O)c1C2=O)C[C@@](O)(C(=O)CO)C[C@@H]3O[C@H]1C[C@H](N)[C@H](O)[C@H](C)O1` gave a GI50 of 4.21 µM.
The IC50 of `C[C@H](CCC(=O)O)[C@H]1CC[C@H]2[C@@H]3CC[C@@H]4C[C@H](O)CC[C@]4(C)[C@H]3CC[C@]12C` is reported as 56 µM (72 h).
The inhibition of `C[C@@H]1CC[C@@H]([C@@](C)(O)Cn2cnc3ccccc32)[C@H](OCc2ccccc2)C1` is reported as 86.3% (30 µM, 72 h).
With `O=C(C=Cc1ccccc1)Nc1cc(-c2ccnc(N3CCC(O)CC3)c2)ccn1` the IC50 was 0.0741 µM (72 h).
The GI50 of `COC(=O)COc1c(Cc2cc(C(C)(C)CC(C)(C)C)cc(-n3nc4ccccc4n3)c2OCC(=O)OC)cc(C(C)(C)CC(C)(C)C)cc1-n1nc2ccccc2n1` is reported as 8.12 µM.
`[NH2][Pt]([NH2])([Cl])[Cl]` gave an IC50 of 6.8 µM (72 h).
`Cc1cccc(/C=C/C(=O)Nc2cc(-c3ccnc(N4CCOCC4)c3)ccn2)c1` gave an inhibition of 72% (5 µM).
With `C=C(COCc1ccc(F)cc1)[C@@H]1CC[C@@H](C)C[C@H]1OCc1ccc(F)cc1` the inhibition was 32.8% (10 µM, 72 h).
With `O=C(C=Cc1ccccc1)Nc1cccc(-c2ccnc(N3CCC(CO)CC3)c2)c1` the inhibition was 73.1% (5 µM).
`O=C(Nc1cccc([N+](=O)[O-])c1)c1ccco1` has an IC50 of 637 µM.
